What was measured:
[1] = molecular target: T1, S-adenosylmethionine decarboxylase proenzyme (Rattus norvegicus) (UniProt P17708); assay: Time required for the half inactivation of S-Adenosyl-L-methionine decarboxylase was determined with 0.2 mM of compound
T1 sequence (whole entry): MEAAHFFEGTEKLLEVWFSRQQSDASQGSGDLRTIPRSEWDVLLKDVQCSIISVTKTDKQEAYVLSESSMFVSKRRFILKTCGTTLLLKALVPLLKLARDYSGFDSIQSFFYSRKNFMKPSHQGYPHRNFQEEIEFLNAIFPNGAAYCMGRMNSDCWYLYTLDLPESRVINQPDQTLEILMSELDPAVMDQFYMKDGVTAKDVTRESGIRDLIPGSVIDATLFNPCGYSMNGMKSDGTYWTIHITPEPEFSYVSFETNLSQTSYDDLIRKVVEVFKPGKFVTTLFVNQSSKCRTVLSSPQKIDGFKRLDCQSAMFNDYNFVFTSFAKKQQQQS
How it was run: (§1)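 The partly purified rat liver enzyme, from MGBG-treated rats, was incubated at 37 °C in 30 mM sodium phosphate pH 7.1 with 5 mM dithiothreitol and the stated additions. Aliquots were taken at intervals and assayed for remaining activity with S-adenosyl-L-[carboxy-14C]methionine. The half-inactivation time was obtained by a least-squares fit of the data points.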

[2] = molecular target: T2, S-adenosylmethionine decarboxylase proenzyme (Rattus norvegicus, UniProt P17708); assay: In vitro inhibitory activity against S-adenosyl-L-methionine decarboxylase using liver from rat in presence of 1 mM putrescine
T2 sequence (P17708 whole entry): T1 sequence (whole entry)
How it was run: (§2)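 Enzyme source: liver of rats injected with MGBG·2HCl (80 mg/kg) 22 h before sacrifice. The extract was taken through a 10500g centrifugation and an (NH4)2SO4 precipitation. Decarboxylation of S-adenosyl-L-[carboxy-14C]methionine was measured as 14CO2 release, with or without 1 mM putrescine. Competitive inhibition was judged from Lineweaver-Burk plots, and Ki was read from Dixon plots.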

[3] = molecular target: T1, S-adenosylmethionine decarboxylase proenzyme (Rattus norvegicus); assay: Time required for the half inactivation of S-Adenosyl-L-methionine decarboxylase was determined with 0.2 mM of compound along with 1 mM NaBH3CN; how it was run: as §1
[4] = molecular target: T2, S-adenosylmethionine decarboxylase proenzyme; assay: In vitro inhibitory activity against S-adenosyl-L-methionine decarboxylase using liver from rat in absence of putrescine; how it was run: as §2
[5] = molecular target: T1, S-adenosylmethionine decarboxylase proenzyme (Rattus norvegicus); assay: Time required for the half inactivation of S-Adenosyl-L-methionine decarboxylase was determined with 0.2 mM of Compound along with 1 mM NaBH3CN; how it was run: as §1
[6] = molecular target: T1, S-adenosylmethionine decarboxylase proenzyme (Rattus norvegicus); assay: Time required for the half inactivation of S-adenosyl-L-methionine decarboxylase with 0.5 mM of compound along with 0.05 mM of [5-(6-Amino-purin-9-yl)-3,4-dihydroxy-tetrahydro-furan-2-ylmethyl]-dimethyl-sulfonium; iodide; how it was run: as §1
[7] = molecular target: T1, S-adenosylmethionine decarboxylase proenzyme (Rattus norvegicus); assay: Time required for the half inactivation of S-adenosyl-L-methionine decarboxylase with 1 mM of compound along with 0.05 mM of [5-(6-Amino-purin-9-yl)-3,4-dihydroxy-tetrahydro-furan-2-ylmethyl]-dimethyl-sulfonium; iodide; conditions: in the assay text read “0.2 mM of compound” for “1 mM of compound”; how it was run: as §1
[8] = molecular target: T1, S-adenosylmethionine decarboxylase proenzyme (Rattus norvegicus); assay: Time required for the half inactivation of S-adenosyl-L-methionine decarboxylase was determined with 0.5 mM of compound

For C[S+](CC[C@H](N)C(=O)[O-])C[C@H]1O[C@@H](n2cnc3c(N)ncnc32)[C@H](O)[C@@H]1O (some centres undefined) [ADEMETIONINE], the Inactivation time [1] was 100 min, the Ki [2] was 60 µM and the Inactivation time [3] was 25 min. For the same compound, the Ki [4] was 300 µM.

Work on CNCCCNC[C@H]1OC(n2cnc3c(N)ncnc32)[C@H](O)[C@@H]1O (some centres undefined) yielded a Ki [2] of 600 µM.

With NCCCNC[C@H]1OC(n2cnc3c(N)ncnc32)[C@H](O)[C@@H]1O (some centres undefined) the Inactivation time [1] was 250 min, the Ki [2] was 50 µM and the Inactivation time [5] was 25 min.

NCCNC[C@H]1OC(n2cnc3c(N)ncnc32)[C@H](O)[C@@H]1O (some centres undefined) gave a Ki [2] of 70 µM and a Ki [4] of 540 µM.

C[S+](C)C[C@H]1O[C@@H](n2cnc3c(N)ncnc32)[C@H](O)[C@@H]1O gave a Ki [2] of 2 µM and a Ki [4] of 20 µM.

In the case of N=C(N)NC[C@H]1OC(n2cnc3c(N)ncnc32)[C@H](O)[C@@H]1O (some centres undefined), the Ki [2] is reported as 80 µM and the Ki [4] is reported as 1000 µM.

CN(CCC#N)C[C@H]1OC(n2cnc3c(N)ncnc32)[C@H](O)[C@@H]1O (some centres undefined) gave a Ki [2] of 300 µM and a Ki [4] of 2800 µM.

NC[C@H]1O[C@@H](n2cnc3c(N)ncnc32)[C@H](O)[C@@H]1O was tested, and the Ki [2] was 200 µM and the Ki [4] was 1700 µM.

C[S+](CCCN)C[C@H]1OC(n2cnc3c(N)ncnc32)[C@H](O)[C@@H]1O (some centres undefined) showed an Inactivation time [1] of 100 min, a Ki [2] of 3 µM and an Inactivation time [3] of 10 min. For the same compound, the Ki [4] was 40 µM.

CN(CCCN)C[C@H]1OC(n2cnc3c(N)ncnc32)[C@H](O)[C@@H]1O (some centres undefined) gave an Inactivation time [6] of 98 min, an Inactivation time [1] of 93 min and an Inactivation time [7] of 50 min. It also gave an Inactivation time [8] of 41 min, a Ki [2] of 60 µM and an Inactivation time [3] of 12 min. It also gave a Ki [4] of 380 µM.
